Screening data (PubChem)
PHOSPHO1 inh – PubChem AID 1565; Phosphoethanolamine/phosphocholine phosphatase (Homo sapiens), Q8TCT1; inhibition, % at 13.3 µM; hit rate 1.1% among 290,000; recombinant PHOSPHO1, absorbance phosphatase assay; in the data active means inhibition above about 60%
Target sequence (Q8TCT1 whole entry, looked up): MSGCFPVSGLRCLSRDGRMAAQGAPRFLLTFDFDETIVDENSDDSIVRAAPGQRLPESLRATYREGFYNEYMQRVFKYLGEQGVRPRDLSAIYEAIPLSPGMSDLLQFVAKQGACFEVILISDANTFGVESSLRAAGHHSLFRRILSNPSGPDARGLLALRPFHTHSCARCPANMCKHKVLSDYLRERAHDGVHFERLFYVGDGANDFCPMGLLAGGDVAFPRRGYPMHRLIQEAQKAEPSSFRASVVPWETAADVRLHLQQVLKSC
AI-2 QS mod – Vibrio harveyi AI-2 quorum sensing modulators, primary screen, JMH597 strain, luminescence/OD600 ratio. Vibrio harveyi JMH597 AI-2 luminescence/OD600 ratio, 9 h; active compounds read low; strain lacks LuxN and CqsS sensors; 0 = neutral-control median. activity change, % at 7.5 µM. hit rate 0.4% among 300,000; in the data active means activity change below about -75%, passing the limit was not always enough; inconclusive means no clear call, values can overlap the other calls;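 further: luminescence divided by OD600 gain over 9 h not by final OD600 alone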
core dimer inh – inhibitors of HCV core protein dimerization, primary screen, biochemical, TR-FRET, high-throughput. inhibition, % at 5 µM. hit rate 0.33% among 300,000. TR-FRET GST/Flag-core106 dimerization, 1536-well;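 active means inhibition above the mean of all tested compounds plus 3 SD, set per screening campaign, cut at about 45% in these data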
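test system = GST/Flag-tagged HCV core106 proteins | probe or stimulus = Eu donor and XL665 acceptor anti-tag antibodies | times = compound-protein-antibody incubation 4 h at 22.5 °C | signal = TR-FRET, excitation 340 nm, emission 617 and 671 nm | measure = percent inhibition of core106 dimerization signal | controls = wells lacking GST-core106 and wells with excess unlabelled core106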
HSF1 inhib – HSF1 inhibitors in luciferase reporter cells, primary screen, cell-based, NIH3T3, luminescence; activity change, negative = inhibition, % at 7.5 µM (by protocol); NIH3T3-HGL HSE-luciferase, MG132-induced, luminescence 8 h; active compounds read low; hit rate 0.77% among 300,000;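 active means more than half of replicate wells show activity change below -50%, luminescence cut by over half; inconclusive means some wells, but at most half, below -50%; inactive means no replicate well below -50%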;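 further: luciferase reports HSF-1 transcriptional activity via heat shock element; 0% = median of DMSO wells and -100% = zero luminescence signal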
HSF-1 act – HSF-1 activators, primary screen, NIH3T3-HGL cells, MG132 stress, luminescence, single point; NIH3T3-HGL HSF-1 luciferase reporter, 8 h; 100% = twice DMSO control signal; activation, % at 9 µM; hit rate 1.7% among 300,000;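 active means mean replicate activation of at least 50% with a set share of replicates each reaching 50%; inconclusive means only one of those two conditions met; inactive means mean below 50% and too few replicates reaching it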;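 further: 0% = median of the neutral control wells and 100% = twice that signal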
ALR inh – inhibitors of human ALR sulfhydryl oxidase, primary screen, biochemical, H2O2 detection, HRP-luminol luminescence, single point; FAD-linked sulfhydryl oxidase ALR (Homo sapiens), P55789; purified ALR, DTT oxidation; inhibition, % (no concentration beside the values); hit rate 3.8% among 290,000; AID 485317, 2010;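 active means mean replicate inhibition above about 79%, with every replicate also reaching it, limit read from the data; inconclusive means only one of the two criteria met; inactive means mean below limit and not every replicate reaching it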
Target sequence (P55789 whole entry, looked up): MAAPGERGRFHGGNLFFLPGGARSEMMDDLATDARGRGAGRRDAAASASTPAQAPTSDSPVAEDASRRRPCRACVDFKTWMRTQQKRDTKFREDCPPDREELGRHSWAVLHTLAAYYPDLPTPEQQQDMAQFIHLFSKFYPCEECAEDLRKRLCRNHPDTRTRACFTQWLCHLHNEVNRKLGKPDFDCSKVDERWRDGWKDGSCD
Starred values were filed as active, the others as inactive; ? = inconclusive; . = not tested or not shown. An excerpt weighted towards active compounds, which were near 6.8% of everything screened.

SMILES	PHOSPHO1 inh	AI-2 QS mod	core dimer inh	HSF1 inhib	HSF-1 act	ALR inh
COc1ccc(Br)c(C(=O)Nc2ccc(F)cc2)c1	34	12	2	-4	13	-3
Cc1ccc(C)c(NC(=O)CN(C)S(=O)(=O)c2cccc3cccnc23)c1	42	9	1	-1	-2	-7
COc1cccc(N2CCN(S(=O)(=O)c3cccc4cccnc34)CC2)c1	-1	22	6	16	22	94*
CCN(CC(=O)Nc1ccc(NC(C)=O)cc1)C(=O)/C=C/c1c(C)nn(-c2ccc(F)cc2)c1C	8	6	3	-8	4	0
CC1(C)CC(=O)C2=C(C1)OC(N)=C(C#N)C2c1ccc2c(c1)OCO2 (configuration not stated)	30	-4	-4	-8	-6	40
N#Cc1cc([N+](=O)[O-])ccc1N1CCN(c2ccccc2O)CC1	-12	17	8	7	10	98*
COc1ccccc1-c1ccc(SCC(=O)Nc2cc(C)on2)nn1	28	-41	0	39	60*	7
O=C1CCC(=O)N1c1ccccc1	34	-20	-11	-10	7	3
O=C(O)CC/C(=N/Nc1ccc([N+](=O)[O-])cc1)C(=O)O	-4	13	-1	2	-3	-17
Cc1cc(C(=O)COC(=O)c2ccc(Cl)c(S(N)(=O)=O)c2)c(C)n1C1CC1	.	24	12	30	39	6
CCCN(C(=O)CSc1ccccc1C(=O)O)C1CCS(=O)(=O)C1 (configuration not stated)	.	.	.	.	.	-2
Cc1ccc(C(=O)c2coc3ccc(O)c(Cl)c23)cc1	4	-22	7	8	8	98*
CCOC(=O)c1c(NS(=O)(=O)Cc2ccccc2)sc2c1CCCC2	29	6	5	-7	10	32
S=C(Nc1ccc2nsnc2c1)N1CCCCCC1	47	10	-17	41	62*	-21
Oc1ccc(C2C[C@H]3CC[C@@H]2C3)cc1O (some centres not stated)	23	17	-3	80	90*	99*
CN(C)c1ccc(NC(=O)/C=C/c2ccccc2Cl)cc1	-4	3	-30	20	54*	40
COc1ccc(NC(=O)O/N=C/c2ccccc2)cc1	29	-12	10	19	26	-35
C/C(=N\NC(=S)Nc1ccc(F)cc1)C1CC1	-27	13	0	3	0	98*
COc1cc(/C=N/Nc2ccc(S(N)(=O)=O)cc2)cc(OC)c1OC	22	19	-2	-3	12	93*
COc1cccc(CNC(=O)C2=Cc3cccc(OC)c3OC2)c1	24	19	0	4	1	96*
CC1=CC(C)(C)Nc2ccc(OC(=O)CN3C(=O)CCC3=O)cc21	10	10	-19	-36	-46	99*
O=C(COc1ccccc1F)OCC(=O)c1ccc([N+](=O)[O-])cc1	.	.	.	.	.	79*
Fc1ccc(N2CCN(C(=S)NCC3CCCO3)CC2)cc1 (configuration not stated)	4	34	0	6	7	99*
COC(=O)c1ccc(-c2ccco2)n1Cc1cccc(C)c1	6	12	-4	-1	7	51
COc1ccc(Cl)cc1NC(=O)c1nnn(CC(=O)Nc2ccc(C)c(C)c2)c1N	34	23	26	6	2	-7
SMILES	PHOSPHO1 inh	AI-2 QS mod	core dimer inh	HSF1 inhib	HSF-1 act	ALR inh
Cc1ccc(NCCC(=O)c2cccs2)cc1C	42	6	-2	9	33	99*
CN1CCc2nc(SCC(=O)Nc3cccc(F)c3)c(C#N)c(-c3cccs3)c2C1	36	17	8	33	38	.
O=C(COC(=O)Cn1cnc2ccccc2c1=O)Nc1ccccc1OC(F)F	.	.	.	.	.	2
Cc1ccc(CSc2nc3c(c(SCC(=O)O)n2)CCCC3)cc1	28	12	9	3	6	97*
CCNc1ccc(S(=O)(=O)N(C)C)cc1NCC(=O)Nc1ccccc1Cl	47	-3	4	-13	10	99*
CC(=O)Nc1ccc(NC(=O)CSc2nnnn2-c2ccc(F)cc2)cc1	33	35	1	6	13	98*
Cc1cc(C)c(S(=O)(=O)N/N=C/c2ccc3c(c2)OCO3)c(C)c1	53	7	.	-55*	-64	-7
C=CCN(C(=O)CCC(=O)Nc1cc(C)on1)C(C(=O)NC(C)(C)C)c1cccc(OC)c1OC (configuration not stated)	-10	18	4	30	83*	.
COc1cc(C(=O)Oc2ccccc2/C=N/NC(=O)c2ccc(C)cc2)cc(OC)c1OC	9	18	13	32	66*	-20
Nc1c(C(=O)O)sc2nc3c(cc12)CCCC3	51	35	3	0	-5	.
COc1ccc(C)cc1NC(=O)C1CCN(C(=O)Cc2ccccc2)CC1	36	-9	-1	2	7	9
Cc1csc2c(N3CCN(C(=S)Nc4ccc(F)cc4F)CC3)ncnc12	8	-4	-2	3	4	4
O=C(CSc1ncccn1)N1CCCCCC1	.	.	.	.	.	-4
O=C(O)CCCCCN1C(=O)/C(=C\c2ccc(-c3ccc(Cl)cc3)o2)SC1=S	-2	20	4	-8	-4	68
CN(C(=O)c1ccc(NC(=O)Cc2cccc(NC(=O)C3CCN(C(=O)C4CCCCC4)CC3)c2)cc1)C1CCCC1	.	.	.	.	.	0
CCOC(=O)Cc1nnc2c(Nc3ccc(C)cc3)nc3nonc3n12	40	25	5	8	3	0
Cc1cccc(NCc2n[nH]c(=S)n2-c2ccccc2)c1	94*	3	2	-3	9	42
Nn1c(-c2ccco2)n[nH]c1=S	86*	25	-5	0	13	1
CCCNC(=O)C(Cc1ccc(I)cc1)NC(=O)c1ccc(C#N)cc1 (configuration not stated)	.	.	.	.	.	30
CCOc1ccc(/C=N/NC(=O)c2ccc(Cn3cc(Br)cn3)o2)cc1	0	26	-1	-1	5	-4
